Active and inactive are the calls of the source. The rule behind the calls is not given here.
Key:
Salmonella typhimurium [1] = experiment: Antimicrobial activity against Salmonella Typhimurium ATCC 14028 assessed as inhibition of biofilm formation after 24 hrs by spectrophotometry; type: functional, organism-based, Salmonella enterica subsp. enterica serovar Typhimurium; settings: for IC50: Salmonella enterica, ATCC 14028, 24 h
How it was run: (§1)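 Static peg-lid biofilm prevention assay. Twofold serial dilutions in TSB diluted 1/20, 2–3 repeats per compound. Overnight S. Typhimurium ATCC14028 (LB-grown) or P. aeruginosa PA14 (TSB-grown) cultures were diluted 1:100, giving ~10^6 cells/well, then incubated 24 h at 25 °C without shaking. Pegs were PBS-washed, stained 30 min with 0.1% crystal violet, extracted with 30% acetic acid and read at OD570. IC50 was fitted from the concentration gradient.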

Pseudomonas aeruginosa [2] = experiment: Antimicrobial activity against Pseudomonas aeruginosa PA14 assessed as inhibition of biofilm formation after 24 hrs by spectrophotometry; type: functional, organism-based; settings: PA14, 24 h; how it was run: as §1
Salmonella typhimurium [3] = experiment: Antimicrobial activity against Salmonella Typhimurium ATCC 14028 assessed as inhibition of planktonic cell growth at IC50 after 24 hrs by […]; type: functional, organism-based; settings: Salmonella enterica subsp. enterica serovar Typhimurium
How it was run: (§2)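 Planktonic growth was followed by Bioscreen growth curves, not by crystal violet. Overnight cultures were diluted 1:200 in TSB 1/20 and received compound serially diluted in DMSO or EtOH, in triplicate, with solvent controls. Plates were shaken at 25 °C for at least 24 h, reading A600 every 15 min.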

Pseudomonas aeruginosa [4] = experiment: Antimicrobial activity against Pseudomonas aeruginosa PA14 assessed as inhibition of planktonic cell growth at IC50 after 24 hrs by […]; type: functional, organism-based; how it was run: as §2

| IC50 (Salmonella typhimurium [1]) [µM] | IC50 (Pseudomonas aeruginosa [2]) [µM] | Compound | growth inhibition (GI) (Salmonella typhimurium [3]) | growth inhibition (GI) (Pseudomonas aeruginosa [4]) | inhibition (INH) (Salmonella typhimurium [1]) [%] |
| --- | --- | --- | --- | --- | --- |
| 564 | – | CN1c2nccc[n+]2C[C@@]1(O)c1cccc([N+](=O)[O-])c1 | – | – | – |
| 60.3 | 99.9 | CCCCCCCCN1c2nccc[n+]2C[C@@]1(O)c1ccc(S(C)(=O)=O)cc1 | – | – | – |
| > 800 | > 800 | CCCCCCCCCCCCCCN1c2nccc[n+]2C[C@@]1(O)c1ccc(Cl)cc1 | – | – | – |
| 702 | > 800 | CCCCNc1ncc(-c2ccc([N+](=O)[O-])cc2)[nH]1 | – | – | – |
| 1820 | – | CN1c2nccc[n+]2C[C@@]1(O)c1ccc(F)cc1 | – | – | – |
| 18.3 | 20.2 | CCCCCCCCCN1c2nccc[n+]2C[C@@]1(O)c1ccc(Cl)cc1 | Active | Active | – |
| 110 | – | COc1ccc(CN2c3nccc[n+]3C[C@@]2(O)c2ccc(Br)cc2)cc1 | – | – | – |
| 102 | 406 | CCCCCCN1c2nccc[n+]2C[C@@]1(O)c1ccccc1 | – | – | – |
| 698 | > 400 | CN1c2nccc[n+]2C[C@@]1(O)c1ccc([N+](=O)[O-])cc1 | – | – | – |
| 410 | > 400 | CCCCN1c2nccc[n+]2C[C@@]1(O)c1ccccc1 | – | – | – |
| 125 | 20.4 | O=[N+]([O-])c1ccc([C@]2(O)C[n+]3cccnc3N2C2CC2)cc1 | – | – | – |
| 293 | 145 | CCCCN1c2nccc[n+]2C[C@@]1(O)c1ccc([N+](=O)[O-])cc1 | – | – | – |
| 400 | > 800 | CCCCCCCCNc1ncc(-c2ccc(OC)cc2)[nH]1 | – | – | 50 |
| 66.6 | 456 | Fc1ccc(-c2cnc(NCc3ccc4c(c3)OCO4)[nH]2)cc1 | inactive | – | – |
| 23.4 | 25.5 | CCCCCCCN1c2nccc[n+]2C[C@@]1(O)c1ccccc1 | Active | Active | – |
| 13.2 | 36.5 | CCCCCCCCN1c2nccc[n+]2C[C@@]1(O)c1ccc(SC)cc1 | – | – | – |
| 12.6 | 22.7 | O[C@@]1(c2ccc(Cl)cc2)C[n+]2cccnc2N1C1CCCCCCC1 | Active | Active | – |
| 53.7 | – | O[C@@]1(c2ccc3c(c2)OCO3)C[n+]2cccnc2N1Cc1ccc2c(c1)OCO2 | inactive | – | – |
| 602 | – | CNc1ncc(-c2ccc(F)c(F)c2)[nH]1 | – | – | – |
| 1.9 | > 800 | CCCCCCCCNc1ncc(-c2ccc(Br)cc2)[nH]1 | – | – | – |
| 211 | 41.5 | CC(C)(C)N1c2nccc[n+]2C[C@@]1(O)c1ccc([N+](=O)[O-])cc1 | – | – | – |
| > 800 | > 400 | CN1c2nccc[n+]2C[C@@]1(O)c1ccccc1 | – | – | – |

| IC50 (Salmonella typhimurium [1]) [µM] | IC50 (Pseudomonas aeruginosa [2]) [µM] | Compound | growth inhibition (GI) (Salmonella typhimurium [3]) | growth inhibition (GI) (Pseudomonas aeruginosa [4]) | inhibition (INH) (Salmonella typhimurium [1]) [%] |
| --- | --- | --- | --- | --- | --- |
| > 400 | 6.3 | CCCCCNc1ncc(-c2ccc(Cl)cc2)[nH]1 | – | – | – |
| 322 | 192 | CC(C)CN1c2nccc[n+]2C[C@@]1(O)c1ccc([N+](=O)[O-])cc1 | – | – | – |
| 131 | 289 | CC(C)CN1c2nccc[n+]2C[C@@]1(O)c1ccccc1 | – | – | – |
| 121 | 372 | O[C@@]1(c2ccc(Cl)cc2)C[n+]2cccnc2N1C1CCC1 | – | – | – |
| 493 | > 400 | O[C@@]1(c2ccccc2)C[n+]2cccnc2N1C1CCC1 | – | – | – |
| 31 | 215 | CCCCCCCCN1c2nccc[n+]2C[C@@]1(O)c1ccc(-c2ccc([N+](=O)[O-])cc2)cc1 | – | – | – |
| 7.6 | – | CCCCCCCCN1c2nccc[n+]2C[C@@]1(O)c1ccc(F)cc1 | – | – | – |
| 171 | 104 | CCNc1ncc(-c2ccc([N+](=O)[O-])cc2)[nH]1 | – | – | – |
| 7.1 | – | CCCCCCCCN1c2nccc[n+]2C[C@@]1(O)c1ccc(Cl)c(Cl)c1 | – | – | – |
| 314 | – | CCCCN1c2nccc[n+]2C[C@@]1(O)c1ccc(OC)cc1 | – | – | – |
| > 400 | 12.5 | CCCCCCNc1ncc(-c2ccc(F)cc2)[nH]1 | – | – | – |
| > 400 | 3.1 | CCCCCCCCNc1ncc(-c2ccc(F)cc2)[nH]1 | – | – | – |
| 579 | > 800 | CCN1c2nccc[n+]2C[C@@]1(O)c1ccc([N+](=O)[O-])cc1 | – | – | – |
| 8.8 | 14.4 | O=[N+]([O-])c1ccc([C@]2(O)C[n+]3cccnc3N2C23CC4CC(CC(C4)C2)C3)cc1 | – | – | – |
| 32.4 | – | CCCCCCCCCCN1c2nccc[n+]2C[C@@]1(O)c1ccc(Cl)c(Cl)c1 | – | – | – |
| > 800 | > 800 | COc1ccc(CNc2ncc(-c3ccc([N+](=O)[O-])cc3)[nH]2)cc1 | – | – | – |
| 6.7 | 36.9 | CCCCCCCN1c2nccc[n+]2C[C@@]1(O)c1ccc(Cl)cc1 | – | – | – |
| 18.6 | – | CCCCCCCCCCN1c2nccc[n+]2C[C@@]1(O)c1ccc(OC)cc1 | Active | – | – |
| 13.7 | 79.8 | CCCCCCN1c2nccc[n+]2C[C@@]1(O)c1ccc(Cl)cc1 | – | – | – |
| 278 | 565 | CCCCCN1c2nccc[n+]2C[C@@]1(O)c1ccccc1 | – | – | – |
| 174 | – | O=[N+]([O-])c1ccc([C@]2(O)C[n+]3cccnc3N2Cc2ccccc2)cc1 | – | – | – |
| 163 | – | CCCCN1c2nccc[n+]2C[C@@]1(O)c1ccc(F)cc1 | – | – | – |

| IC50 (Salmonella typhimurium [1]) [µM] | IC50 (Pseudomonas aeruginosa [2]) [µM] | Compound | growth inhibition (GI) (Salmonella typhimurium [3]) | growth inhibition (GI) (Pseudomonas aeruginosa [4]) | inhibition (INH) (Salmonella typhimurium [1]) [%] |
| --- | --- | --- | --- | --- | --- |
| > 800 | > 800 | COc1cccc(CNc2ncc(-c3ccc(-c4ccc(-c5ccccc5)cc4)cc3)[nH]2)c1 | – | – | – |
| – | 10.5 | c1ccc2c(-c3cnc(NCc4ccc5c(c4)OCO5)[nH]3)cccc2c1 | – | – | – |
| > 800 | 261 | CC(C)Nc1ncc(-c2ccccc2)[nH]1 | – | – | – |
| 540 | > 400 | CC(C)N1c2nccc[n+]2C[C@@]1(O)c1ccccc1 | – | – | – |
| 20 | – | CCCCCCCCCCN1c2nccc[n+]2C[C@@]1(O)c1ccc(F)cc1 | – | – | – |
| > 400 | 1.6 | CCCCCCCCNc1ncc(-c2ccc(Cl)cc2)[nH]1 | – | – | – |
| 212 | – | O[C@@]1(c2ccccc2)C[n+]2cccnc2N1Cc1ccccc1 | – | – | – |
| 466 | 192 | CC(C)N1c2nccc[n+]2C[C@@]1(O)c1ccc([N+](=O)[O-])cc1 | – | – | – |
| > 800 | – | CCCCCCCCCNc1ncc(-c2ccc(Cl)cc2)[nH]1 | – | – | – |
| 160 | – | CNc1ncc(-c2ccc(O)cc2)[nH]1 | – | – | – |
| 122 | > 800 | CCCCCCCCCCCCN1c2nccc[n+]2C[C@@]1(O)c1ccc(Cl)cc1 | – | – | – |
| 14.7 | 15.1 | CCCCCCCCN1c2nccc[n+]2C[C@@]1(O)c1cccc2ccccc12 | – | – | – |
| > 800 | > 800 | COc1cccc(CNc2ncc(-c3ccc(Cl)c(Cl)c3)[nH]2)c1 | – | – | – |
| 82.7 | 179 | O[C@@]1(c2ccc(Cl)cc2)C[n+]2cccnc2N1C1CC1 | – | – | – |
| > 800 | 25 | Clc1ccc(-c2cnc(NC3CCCCC3)[nH]2)cc1 | – | – | – |
| 316 | > 800 | CCCCCCCCCCCCCN1c2nccc[n+]2C[C@@]1(O)c1ccc(Cl)cc1 | – | – | – |
| 10.5 | – | CCCCCCCCN1c2nccc[n+]2C[C@@]1(O)c1ccc(OC)cc1 | – | – | – |
| 238 | > 800 | CCCCCCCCNc1ncc(-c2cccc3ccccc23)[nH]1 | – | – | 50 |
| 225 | 170 | CN1c2nccc[n+]2C[C@@]1(O)c1ccc(Cl)cc1 | – | – | – |
| 52.8 | 336 | CCCCCCCCN1c2nccc[n+]2C[C@@]1(O)c1ccc(-c2ccc(-c3ccccc3)cc2)cc1 | – | – | – |
| 90.1 | – | CCCCN1c2nccc[n+]2C[C@@]1(O)c1ccc(Br)cc1 | – | – | – |
| 118 | > 800 | CCCCCCCCNc1ncc(-c2ccc(Cl)c(Cl)c2)[nH]1 | – | – | 50 |

Source: ChEMBL document CHEMBL1811868, “Structure-activity relationship of 2-hydroxy-2-aryl-2,3-dihydro-imidazo[1,2-a]pyrimidinium salts and 2N-substituted 4(5)-aryl-2-amino-1H-imidazoles as inhibitors of biofilm formation by Salmonella Typhimurium and Pseudomonas aeruginosa” (Bioorg Med Chem, 2011)
